Here are results for 37 compounds from ChEMBL document CHEMBL3421596, “A facile synthesis and microtubule-destabilizing properties of 4-(1H-benzo[d]imidazol-2-yl)-furazan-3-amines” (Eur J Med Chem, 2015).

Common to all, as to type: functional
Test [1] in a line: Cytotoxicity against human NCI60 cells assessed as cell growth at 10 uM. To be noted: read-out: Activity. The method, boiled down:
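NCI60 panel screened by the NCI Developmental Therapeutics Program at a single 10 µM concentration; mean cell growth percent reported.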

The subject of test [2] is Paracentrotus lividus. Nature of the test: Antiproliferative activity in sea urchin embryo assessed as antimitotic activity by measuring cleavage alteration exposed for 8 to 20 mins after fertilization and 45 to 55 mins before first mitotic cycle completion measured 2.5 to […] after fertilization.
The subject of test [3] is Paracentrotus lividus. Nature of the test: Antiproliferative activity in sea urchin embryo assessed as antimitotic activity by measuring cleavage arrest exposed for 8 to 20 mins after fertilization and 45 to 55 mins before first mitotic cycle completion measured 2.5 to […] after fertilization.
In test [4] the test system is Paracentrotus lividus. The test can be described thus: Antiproliferative activity in sea urchin embryo assessed as destabilization of microtubule by measuring embryo spinning after 15 mins to 20 hrs.

The structures appear in SMILES notation.

Take `Nc1nonc1-c1nc2ccccc2n1CC(=O)NCc1ccc(F)cc1`: the growth at 10 µM in test [1] was determined as 102%. For the same compound, the figures for the EC with Paracentrotus lividus [2], in the test on Paracentrotus lividus [3] and with Paracentrotus lividus [4] were 4 µM, over 4 µM and over 4 µM, respectively.

Consider `CC(=O)Nc1nonc1-c1nc2ccccc2n1Cc1ccc(C#N)cc1`, for which, in test [1], the growth at 10 µM amounted to 94.1%. Besides, the EC in the test on Paracentrotus lividus [2], in the test on Paracentrotus lividus [3] and in the test on Paracentrotus lividus [4] was over 4 µM throughout.

With `CCOc1ccc(Cn2c(-c3nonc3N)nc3ccccc32)cc1OCC`, in test [1], the growth at 10 µM is 81%. Besides, the EC in the test with Paracentrotus lividus [2], with Paracentrotus lividus [3] and in the test on Paracentrotus lividus [4] was over 4 µM in each case.

`CC(=O)Nc1nonc1-c1nc2ccccc2n1Cc1cccc(C(F)(F)F)c1`: in test [1], the growth at 10 µM came to 82.2%. Besides, the EC in the test on Paracentrotus lividus [2], in the test on Paracentrotus lividus [3] and in the test on Paracentrotus lividus [4] was over 4 µM in each case.

As to `CC(=O)Nc1nonc1-c1nc2ccccc2n1Cc1ccncc1`, the growth at 10 µM in test [1] came to 101%. In addition, the EC in the test on Paracentrotus lividus [2] was over 4 µM; with Paracentrotus lividus [3], over 4 µM; in the test on Paracentrotus lividus [4], over 5 µM.

Turning to `CC(=O)Nc1nonc1-c1nc2ccccc2n1Cc1ccc(C(C)(C)C)cc1`, the growth at 10 µM in test [1] turned out to be 73.5%.

Turning to `Nc1nonc1-c1nc2ccccc2n1Cc1c(F)cccc1Cl`, in test [1], the growth at 10 µM was 91.9%. The EC in the test with Paracentrotus lividus [2], in the test on Paracentrotus lividus [3] and in the test on Paracentrotus lividus [4] was over 4 µM in each case.

For the compound `Nc1nonc1-c1nc2ccccc2n1CCO`, in test [1], the growth at 10 µM was determined as 102%.

On to `COc1ccc(NC(=O)Cn2c(-c3nonc3N)nc3ccccc32)cc1Cl`, for which, in test [1], the growth at 10 µM is 100%. For the same compound, the EC in the test with Paracentrotus lividus [2], in the test on Paracentrotus lividus [3] and with Paracentrotus lividus [4] was over 4 µM throughout.

`Nc1nonc1-c1nc2ccccc2n1Cc1ccc(Cl)cc1`: the growth at 10 µM in test [1] is 85%. Besides, the EC with Paracentrotus lividus [2], with Paracentrotus lividus [3] and in the test on Paracentrotus lividus [4] was over 4 µM throughout.

Consider `COc1ccc2[nH]c(-c3nonc3-n3cccc3)nc2c1`, for which, in test [1], the growth at 10 µM was determined as 104%. Further, the values for the EC with Paracentrotus lividus [2], in the test on Paracentrotus lividus [3] and with Paracentrotus lividus [4] were 2 µM, over 4 µM and over 4 µM, respectively.

Regarding `Nc1nonc1-c1nc2ccccc2n1Cc1cc2c(cc1Br)OCO2`, the growth at 10 µM in test [1] amounted to 86.1%. Besides, the EC with Paracentrotus lividus [2], in the test with Paracentrotus lividus [3] and in the test with Paracentrotus lividus [4] was over 4 µM throughout.

`N#CCn1c(-c2nonc2N)nc2ccccc21`: the growth at 10 µM in test [1] was found to be 102%. Moreover, the EC with Paracentrotus lividus [2], in the test on Paracentrotus lividus [3] and in the test with Paracentrotus lividus [4] was over 4 µM throughout.

Consider `C=CCn1c(-c2nonc2NC(C)=O)nc2ccccc21`, for which the growth at 10 µM in test [1] amounted to 96.5%. Besides, the EC with Paracentrotus lividus [2], with Paracentrotus lividus [3] and with Paracentrotus lividus [4] was over 4 µM in each case.

Turning to `Nc1nonc1-c1nc2c(Cl)cccc2[nH]1`, in test [1], the growth at 10 µM is 99.8%. Moreover, the EC is 1 µM in the test on Paracentrotus lividus [2], over 4 µM in the test with Paracentrotus lividus [3] and over 4 µM with Paracentrotus lividus [4].

For the compound `Nc1nonc1-c1nc2cc3ccccc3cc2[nH]1`, the EC was 0.5 µM in the test on Paracentrotus lividus [2], 4 µM with Paracentrotus lividus [3] and over 4 µM in the test on Paracentrotus lividus [4].

As to `C#CCn1c(-c2nonc2N)nc2ccccc21`, the growth at 10 µM in test [1] was found to be 99.6%. For the same compound, the EC with Paracentrotus lividus [2], with Paracentrotus lividus [3] and with Paracentrotus lividus [4] was over 4 µM in each case.

Take `COc1ccc(Cn2c(-c3nonc3N)nc3cc(C(F)(F)F)ccc32)cc1`: the growth at 10 µM in test [1] is 81.1%. The EC in the test on Paracentrotus lividus [2], with Paracentrotus lividus [3] and with Paracentrotus lividus [4] was over 4 µM in each case.

With `N#Cc1ccc(Cn2c(-c3nonc3N)nc3ccccc32)cc1`, the growth at 10 µM in test [1] is 79.8%. The EC in the test with Paracentrotus lividus [2] was 4 µM; in the test on Paracentrotus lividus [3], over 4 µM; in the test on Paracentrotus lividus [4] it was over 4 µM.

For `O=C(Nc1nonc1-c1nc2ccccc2n1Cc1ccncc1)c1ccncc1`, in test [1], the growth at 10 µM stood at 97.1%. Also, the EC in the test with Paracentrotus lividus [2], in the test with Paracentrotus lividus [3] and in the test on Paracentrotus lividus [4] was over 4 µM each time.

Regarding `Nc1nonc1-c1nc2ccccc2n1CC(=O)Nc1ccc2c(c1)COC2=O`, in test [1], the growth at 10 µM was 80.8%. For the same compound, the EC was 2 µM with Paracentrotus lividus [2], 4 µM with Paracentrotus lividus [3] and over 4 µM in the test on Paracentrotus lividus [4].

Take `Nc1nonc1-c1nc2ccccc2n1CC(=O)Nc1ccc(OC(F)(F)F)cc1`: the growth at 10 µM in test [1] was 105%. The EC was 4 µM in the test on Paracentrotus lividus [2], over 4 µM in the test on Paracentrotus lividus [3] and over 4 µM in the test on Paracentrotus lividus [4].

Regarding `CN(C)c1nc(N)nc(Cn2c(-c3nonc3N)nc3ccccc32)n1`, the growth at 10 µM in test [1] worked out at 80.8%. For the same compound, the EC is 2 µM with Paracentrotus lividus [2], over 4 µM in the test on Paracentrotus lividus [3] and over 4 µM with Paracentrotus lividus [4].

As to `Nc1nonc1-c1nc2ccccc2n1Cc1cc2c(cc1Cl)OCO2`, in test [1], the growth at 10 µM worked out at 88.3%. Also, the EC in the test on Paracentrotus lividus [2], in the test on Paracentrotus lividus [3] and with Paracentrotus lividus [4] was over 4 µM throughout.

Turning to `Cc1cc(C)cc(NC(=O)Cn2c(-c3nonc3N)nc3ccccc32)c1`, in test [1], the growth at 10 µM is 109%. For the same compound, the EC in the test with Paracentrotus lividus [2], in the test on Paracentrotus lividus [3] and in the test on Paracentrotus lividus [4] was over 4 µM in each case.

Take `COc1ccc2[nH]c(-c3nonc3N)nc2c1`: the growth at 10 µM in test [1] worked out at 101%. Besides, the results for the EC in the test on Paracentrotus lividus [2], in the test on Paracentrotus lividus [3] and in the test with Paracentrotus lividus [4] were 0.5 µM, over 4 µM and over 5 µM, respectively.

For `Nc1nonc1-c1nc2ccccc2n1CC(=O)Nc1ccc(F)c(Cl)c1`, the growth at 10 µM in test [1] was 70.5%. Moreover, the values for the EC with Paracentrotus lividus [2], in the test with Paracentrotus lividus [3] and with Paracentrotus lividus [4] were 2 µM, over 4 µM and over 4 µM, respectively.

With `Cc1ccc(NC(=O)Cn2c(-c3nonc3NC(=O)c3ccc(F)cc3)nc3ccccc32)cc1F`, in test [1], the growth at 10 µM was found to be 71.8%.

For the compound `CC(C)(C)c1ccc(Cn2c(-c3nonc3N)nc3ccccc32)cc1`, in test [1], the growth at 10 µM was 67.4%. Moreover, the EC in the test with Paracentrotus lividus [2], with Paracentrotus lividus [3] and in the test with Paracentrotus lividus [4] was over 4 µM each time.

On to `Cn1c(-c2nonc2NC(=O)c2ccc(F)cc2)nc2ccccc21`, for which, in test [1], the growth at 10 µM came out at 99.5%.

On to `Nc1nonc1-c1nc2cc(F)ccc2[nH]1`, for which, in test [1], the growth at 10 µM was found to be 97.8%. The EC with Paracentrotus lividus [2] is 2 µM; in the test on Paracentrotus lividus [3] it was over 4 µM; with Paracentrotus lividus [4] it was over 5 µM.

Consider `COc1ccc(Cn2c(-c3nonc3NC(C)=O)nc3ccccc32)cc1`, for which, in test [1], the growth at 10 µM stood at 85%. Also, the EC with Paracentrotus lividus [2], in the test with Paracentrotus lividus [3] and in the test on Paracentrotus lividus [4] was over 4 µM each time.

Turning to `Nc1nonc1-c1nc2ccccc2[nH]1`, in test [1], the growth at 10 µM worked out at 103%. Also, the values for the EC with Paracentrotus lividus [2], with Paracentrotus lividus [3] and in the test on Paracentrotus lividus [4] were 2 µM, over 4 µM and over 4 µM, respectively.

For `Cc1ccc(Cn2c(-c3nonc3N)nc3ccccc32)cc1`, the growth at 10 µM in test [1] was found to be 70.4%.

Consider `Nc1nc(N)nc(Cn2c(-c3nonc3N)nc3ccccc32)n1`, for which the growth at 10 µM in test [1] was 102%. The EC with Paracentrotus lividus [2], with Paracentrotus lividus [3] and with Paracentrotus lividus [4] was over 4 µM throughout.

For `Nc1nonc1-c1nc2ccccc2n1Cc1ccncc1`, the growth at 10 µM in test [1] amounted to 97%.

For the compound `CC(=O)Nc1nonc1-c1nc2ccccc2n1Cc1ccc(Cl)cc1Cl`, in test [1], the growth at 10 µM amounted to 76.7%.
